Reference: ChEMBL document CHEMBL4689842, “EUbOPEN Chemogenomics Library wave 1” (2021)

Tested on: HEK-293T
Test: Multiplex assay against HEK293T;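 on Population Tubulin-Different-Phenotype (%): share of the cells with healthy nuclei that show this phenotype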
Format: toxicity, cell-based
Conditions: human
Method in brief: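 Live cells carried four stains from seeding: Hoechst33342, BioTracker Green Microtubule Cytoskeleton Dye, MitoTracker Red and Annexin V Alexa Fluor 680. They were imaged on a CQ1 microscope at 37°C and 5% CO2 after compound addition. Using CellPathfinder machine-learning gating, cells were split into Hoechst high-intensity objects or normal cells, normal cells into healthy, pyknosed or fragmented nuclei, and pyknosed cells into mitotic or apoptotic; tubulin, mitochondrial-mass and membrane-permeability phenotypes are per cents of healthy-nucleus cells.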

[1] = 12 h, 1 µM, compound concentration 1 uM, replicate 1
[2] = 12 h, 1 µM, compound concentration 1 uM, replicate 2
[3] = 12 h, 10 µM, compound concentration 10 uM, replicate 1
[4] = 12 h, 10 µM, compound concentration 10 uM, replicate 2
[5] = 24 h, 1 µM, compound concentration 1 uM, replicate 1
[6] = 24 h, 1 µM, compound concentration 1 uM, replicate 2
[7] = 24 h, 10 µM, compound concentration 10 uM, replicate 1
[8] = 24 h, 10 µM, compound concentration 10 uM, replicate 2
[9] = 48 h, 1 µM, compound concentration 1 uM, replicate 1
[10] = 48 h, 1 µM, compound concentration 1 uM, replicate 2
[11] = 48 h, 10 µM, compound concentration 10 uM, replicate 1
[12] = 48 h, 10 µM, compound concentration 10 uM, replicate 2

COc1ccccc1CN[C@H]1C2CCN(CC2)[C@H]1C(c1ccccc1)c1ccccc1 [CP-96345]
Population Apoptotic (%) [1]: 61%
Population Fragmented Nuclei (%) [1]: 12%
Population Healthy Nuclei (%) [1]: 37%
Population Hoechst High Intensity Objects (%) [1]: 13%
Population Membrane Permeable-Phenotype (%) [1]: 0%
Population Mitochondria Different-Phenotype (%) [1]: 90%
Population Mitotic Cells (%) [1]: 38%
Population Normal (%) [1]: 86%
Population Pyknosed Nuclei (%) [1]: 50%
Population Tubulin-Different-Phenotype (%) [1]: 80%
Total Cell Count [1]: 250
Population Apoptotic (%) [2]: 8%
Population Fragmented Nuclei (%) [2]: 3%
Population Healthy Nuclei (%) [2]: 54%
Population Hoechst High Intensity Objects (%) [2]: 3%
Population Membrane Permeable-Phenotype (%) [2]: 10%
Population Mitochondria Different-Phenotype (%) [2]: 17%
Population Mitotic Cells (%) [2]: 91%
Population Normal (%) [2]: 96%
Population Pyknosed Nuclei (%) [2]: 42%
Population Tubulin-Different-Phenotype (%) [2]: 21%
Total Cell Count [2]: 244
Population Apoptotic (%) [3]: 79%
Population Fragmented Nuclei (%) [3]: 9%
Population Healthy Nuclei (%) [3]: 27%
Population Hoechst High Intensity Objects (%) [3]: 13%
Population Membrane Permeable-Phenotype (%) [3]: 2%
Population Mitochondria Different-Phenotype (%) [3]: 100%
Population Mitotic Cells (%) [3]: 20%
Population Normal (%) [3]: 86%
Population Pyknosed Nuclei (%) [3]: 63%
Population Tubulin-Different-Phenotype (%) [3]: 97%
Total Cell Count [3]: 296
Population Apoptotic (%) [4]: 25%
Population Fragmented Nuclei (%) [4]: 2%
Population Healthy Nuclei (%) [4]: 36%
Population Hoechst High Intensity Objects (%) [4]: 4%
Population Membrane Permeable-Phenotype (%) [4]: 6%
Population Mitochondria Different-Phenotype (%) [4]: 77%
Population Mitotic Cells (%) [4]: 74%
Population Normal (%) [4]: 95%
Population Pyknosed Nuclei (%) [4]: 60%
Population Tubulin-Different-Phenotype (%) [4]: 74%
Total Cell Count [4]: 179
Population Apoptotic (%) [5]: 56%
Population Fragmented Nuclei (%) [5]: 11%
Population Healthy Nuclei (%) [5]: 45%
Population Hoechst High Intensity Objects (%) [5]: 16%
Population Membrane Permeable-Phenotype (%) [5]: 6%
Population Mitochondria Different-Phenotype (%) [5]: 87%
Population Mitotic Cells (%) [5]: 43%
Population Normal (%) [5]: 83%
Population Pyknosed Nuclei (%) [5]: 43%
Population Tubulin-Different-Phenotype (%) [5]: 67%
Total Cell Count [5]: 253
Population Apoptotic (%) [6]: 10%
Population Fragmented Nuclei (%) [6]: 2%
Population Healthy Nuclei (%) [6]: 67%
Population Hoechst High Intensity Objects (%) [6]: 3%
Population Membrane Permeable-Phenotype (%) [6]: 5%
Population Mitochondria Different-Phenotype (%) [6]: 14%
Population Mitotic Cells (%) [6]: 89%
Population Normal (%) [6]: 97%
Population Pyknosed Nuclei (%) [6]: 30%
Population Tubulin-Different-Phenotype (%) [6]: 20%
Total Cell Count [6]: 333
Population Apoptotic (%) [7]: 81%
Population Fragmented Nuclei (%) [7]: 13%
Population Healthy Nuclei (%) [7]: 39%
Population Hoechst High Intensity Objects (%) [7]: 11%
Population Membrane Permeable-Phenotype (%) [7]: 0%
Population Mitochondria Different-Phenotype (%) [7]: 100%
Population Mitotic Cells (%) [7]: 18%
Population Normal (%) [7]: 88%
Population Pyknosed Nuclei (%) [7]: 47%
Population Tubulin-Different-Phenotype (%) [7]: 99%
Total Cell Count [7]: 298
Population Apoptotic (%) [8]: 26%
Population Fragmented Nuclei (%) [8]: 5%
Population Healthy Nuclei (%) [8]: 44%
Population Hoechst High Intensity Objects (%) [8]: 2%
Population Membrane Permeable-Phenotype (%) [8]: 4%
Population Mitochondria Different-Phenotype (%) [8]: 75%
Population Mitotic Cells (%) [8]: 73%
Population Normal (%) [8]: 97%
Population Pyknosed Nuclei (%) [8]: 50%
Population Tubulin-Different-Phenotype (%) [8]: 72%
Total Cell Count [8]: 218
Population Apoptotic (%) [9]: 48%
Population Fragmented Nuclei (%) [9]: 15%
Population Healthy Nuclei (%) [9]: 48%
Population Hoechst High Intensity Objects (%) [9]: 14%
Population Membrane Permeable-Phenotype (%) [9]: 4%
Population Mitochondria Different-Phenotype (%) [9]: 57%
Population Mitotic Cells (%) [9]: 51%
Population Normal (%) [9]: 85%
Population Pyknosed Nuclei (%) [9]: 36%
Population Tubulin-Different-Phenotype (%) [9]: 58%
Total Cell Count [9]: 334
Population Apoptotic (%) [10]: 8%
Population Fragmented Nuclei (%) [10]: 3%
Population Healthy Nuclei (%) [10]: 86%
Population Hoechst High Intensity Objects (%) [10]: 2%
Population Membrane Permeable-Phenotype (%) [10]: 6%
Population Mitochondria Different-Phenotype (%) [10]: 4%
Population Mitotic Cells (%) [10]: 91%
Population Normal (%) [10]: 97%
Population Pyknosed Nuclei (%) [10]: 9%
Population Tubulin-Different-Phenotype (%) [10]: 13%
Total Cell Count [10]: 612
Population Apoptotic (%) [11]: 79%
Population Fragmented Nuclei (%) [11]: 16%
Population Healthy Nuclei (%) [11]: 55%
Population Hoechst High Intensity Objects (%) [11]: 13%
Population Membrane Permeable-Phenotype (%) [11]: 0%
Population Mitochondria Different-Phenotype (%) [11]: 98%
Population Mitotic Cells (%) [11]: 20%
Population Normal (%) [11]: 86%
Population Pyknosed Nuclei (%) [11]: 28%
Population Tubulin-Different-Phenotype (%) [11]: 94%
Total Cell Count [11]: 327
Population Apoptotic (%) [12]: 39%
Population Fragmented Nuclei (%) [12]: 3%
Population Healthy Nuclei (%) [12]: 71%
Population Hoechst High Intensity Objects (%) [12]: 2%
Population Membrane Permeable-Phenotype (%) [12]: 4%
Population Mitochondria Different-Phenotype (%) [12]: 39%
Population Mitotic Cells (%) [12]: 60%
Population Normal (%) [12]: 97%
Population Pyknosed Nuclei (%) [12]: 25%
Population Tubulin-Different-Phenotype (%) [12]: 63%
Total Cell Count [12]: 330
